Activity calls are given as the source filed them. No cut-off for these calls is given here.

The test system of assay [1] is SK-LU-1. The assay can be described thus: Cytotoxicity against human SKLU1 cells as growth inhibition at 50 uM. The format is functional. The gist of the method: (§1)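 Growth inhibition calculated from absorbance as 100 − (sample absorbance / vehicle absorbance × 100).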
For assay [2], the system named is Syrian golden hamster. The assay can be described thus: Increase of diameter of pigmented spot of flank organs in gonadectomized golden hamster at 1 mg/kg, sc qd for 6 days co-administered with 1 mg/kg of testosterone (reference value: 2.03 +/- 0.63 millimeter). The format is functional, Mesocricetus auratus.
Assay [3] has as its system Syrian golden hamster. The assay can be described thus: Increase of prostate weight in gonadectomized golden hamster at 1 mg/kg, sc qd for 6 days co-administered with 1 mg/kg of testosterone (reference value: 50.4 +/- 9.9 mg). It counts as functional, Mesocricetus auratus, Prostate gland.
Assay [4] has as its system PC-3. In words: Cytotoxicity against human PC3 cells assessed as growth inhibition at 50 uM. The format is functional. The method, boiled down: as §1
Assay [5] concerns MCF7. The assay can be described thus: Cytotoxicity against human MCF7 cells as growth inhibition at 50 uM. The format is functional. The gist of the method:
as §1

Assay [6] relates to Syrian golden hamster. In words: Increase of seminal vesicles weight in gonadectomized golden hamster at 1 mg/kg, sc qd for 6 days co-administered with 1 mg/kg of testosterone (reference value: 96.11 +/- 12.5 mg). It counts as functional, Mesocricetus auratus.
Assay [7] deals with Syrian golden hamster. In words: Increase of diameter of pigmented spot of flank organs in gonadectomized golden hamster at 1 mg/kg, sc qd for 6 days (reference value: 2.03 +/- 0.63 millimeter). It counts as functional, Mesocricetus auratus.
The test system of assay [8] is Syrian golden hamster. In words: Increase of seminal vesicles weight in gonadectomized golden hamster at 1 mg/kg, sc qd for 6 days (reference value: 96.11 +/- 12.5 mg). The format is functional, Mesocricetus auratus.
The subject of assay [9] is Syrian golden hamster. In words: Increase of prostate weight in gonadectomized golden hamster at 1 mg/kg, sc qd for 6 days (reference value: 50.4 +/- 9.9 mg). The format is functional, Mesocricetus auratus, Prostate gland.

`CC(C)(C)NC(=O)[C@H]1CC[C@H]2[C@@H]3CC[C@H]4NC(=O)C=C[C@]4(C)[C@H]3CC[C@]12C` [FINASTERIDE]: the “growth inhibition (GI)” value in assay [1], in assay [4] and in [5] was “inactive” each time. Also, the figures for the Activity in assay [2], in assay [3] and in assay [6] were 3.57 mm, 69.6 mg and 161.4 mg, respectively.
Consider `C[C@]12CC[C@H]3[C@@H](CCC4=CC(=O)CC[C@@]43C)[C@@H]1CC[C@@H]2O` [TESTOSTERONE], for which the Activity came to 5.65 mm in assay [7], 200.6 mg in [8] and 98 mg in assay [9].

For the origin of these results see ChEMBL document CHEMBL3734650, “Synthesis and activity of novel 16-dehydropregnenolone acetate derivatives as inhibitors of type 1 5α-reductase and on cancer cell line SK-LU-1” (Bioorg Med Chem, 2015).
